In ChEMBL document CHEMBL1141797, “Norsesquiterpenes from the brown alga Dictyopteris divaricata” (J Nat Prod, 2005):

Legend:
Assay type in all cases: functional, cell-based
A549 = assay: Cytotoxicity against human A549 cells by MTT method
Summary of the method: (§1)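 MTT colorimetric read-out of cell viability, expressed as IC50 in µg/mL. Human tumour lines by origin: A549 lung adenocarcinoma, BGC-823 stomach cancer, MCF-7 breast cancer, Bel7402 hepatoma, HCT-8 colon cancer.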

MCF7 = assay: Cytotoxicity against human MCF7 cells by MTT method; summary of the method: as §1
BGC-823 = assay: Cytotoxicity against human BGC823 cells by MTT method; summary of the method: as §1
HCT-8 = assay: Cytotoxicity against human HCT8 cells by MTT method; summary of the method: as §1
Bel-7402 = assay: Cytotoxicity against human Bel7402 cells by MTT method; summary of the method: as §1

Measured: IC50

CC(C)[C@@H]1CC[C@@H](C)[C@]2(O)CCC(=O)C=C12
> 10 µg/mL: all assays above

CC(C)[C@@H]1CC[C@@H](C)[C@@]2(O)CC(=O)C=C12
> 10 µg/mL: all assays above

CC(C)[C@@H]1CC[C@@H](C)[C@]2(O)CC(=O)C=C12
> 10 µg/mL: all assays above

CC(C)[C@H]1CC[C@H](C)C2=CC(=O)C[C@@]21O
> 10 µg/mL: all assays above
